Compounds with a hit are over-represented: about 3% of the library has one in this group of screens.
ANO1 activ: TMEM16A chloride channel activators or potentiators, primary screen, cell-based, HTS | HEK293 TMEM16A/YFP-H148Q/I152L, iodide quench fluorescence; active compounds read low | B-score at 10 µM | 340,000 tested, 0.3% active;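 active = fluorescence-ratio B-score plate-corrected deviation score at least 3 library SD below zero, with starting fluorescence score within 5 deviations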;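 note: channel opened by trigger with iodide after compound preincubation; score built on the fluorescence ratio of max minus min over baseline; more negative score means more quench and so TMEM16A activation or potentiation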
TMEM16A inh: TMEM16A chloride channel inhibitors, primary screen, cell-based, HTS; HEK293 TMEM16A/YFP iodide influx fluorescence, ionomycin; AID 588511, 2011; 310,000 tested, 1.2% active; Anoctamin-1 (Mus musculus), Q8BHY3; normalized B-score (activity score, 25-100; higher = stronger inhibition) at 10 µM;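 active = ratio plate-corrected score three or more library SD toward inhibition, starting fluorescence score within five deviations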;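 note: score derived from kinetic fluorescence span divided by baseline fluorescence per well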
SR-BI HDL uptake: inhibitors of SR-BI mediated HDL lipid uptake, primary screen, ldlA[mSR-BI] cells, fluorescence, single point; Scavenger receptor class B member 1 (Mus musculus), Q61009; ldlA[mSR-BI] CHO cells, DiI-HDL uptake fluorescence, 3 h; inhibition, % at 12.5 µM; 320,000 tested, 0.96% active; AID 488896, 2010;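 active = mean replicate inhibition of at least 70% and a set share of replicates each scoring 70 or more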;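 note: 0% = median of neutral control wells and 100% = median of positive control wells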
Target sequence (Q61009 whole entry, looked up): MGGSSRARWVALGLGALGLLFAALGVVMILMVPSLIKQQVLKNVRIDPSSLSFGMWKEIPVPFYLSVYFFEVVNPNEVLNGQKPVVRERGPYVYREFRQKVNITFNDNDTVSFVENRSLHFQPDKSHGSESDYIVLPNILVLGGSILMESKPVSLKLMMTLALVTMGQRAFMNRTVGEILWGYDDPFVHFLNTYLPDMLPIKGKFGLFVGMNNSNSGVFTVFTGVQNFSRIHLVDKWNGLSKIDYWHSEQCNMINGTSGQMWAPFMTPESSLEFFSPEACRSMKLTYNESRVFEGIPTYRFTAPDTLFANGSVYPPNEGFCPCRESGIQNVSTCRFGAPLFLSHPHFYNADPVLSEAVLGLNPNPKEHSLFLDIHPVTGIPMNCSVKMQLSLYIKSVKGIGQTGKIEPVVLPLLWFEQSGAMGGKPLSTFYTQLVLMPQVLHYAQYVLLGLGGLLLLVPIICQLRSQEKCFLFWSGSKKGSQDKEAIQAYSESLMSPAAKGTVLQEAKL
SR-BI uptake up: activators of SR-BI mediated DiI-HDL uptake, primary screen, ldlA[mSR-BI] CHO cells, DiI fluorescence; 3 h; 100 = double the neutral-control signal; AID 504775, 2011; 320,000 tested, 0.096% active; activation, % at 12.5 µM;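 active = mean replicate activation of at least 60% and every replicate at or above 60%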;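 note: 0% = median plate neutral-control signal and 100% = twice that signal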
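Material: SR-BI-overexpressing, LDLR-lacking CHO cells; schedule: compound exposure 3 h, 37 °C; reagent: DiI-labelled HDL at 10 µg/mL final; technique: bottom-read fluorescence, 550/595 nm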
DNA FID counter: compounds displacing fluorescent DNA intercalator, primary screen, artefact control for HCV NS3 helicase inhibitor project, biochemical, FID fluorescence. inhibition, % at 7.9 µM. AID 1845, 2009. DNA fluorescent intercalator displacement. 290,000 tested, 0.17% active; in the data active = inhibition above about 37%;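 note: 0% = vehicle and 100% = reference compound; higher means more ethidium bromide displaced from hairpin DNA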
Kir21 block: inhibitors of mouse Kir2.1 inward-rectifier potassium channel; HEK293-Kir2.1, FluxOR thallium flux fluorescence; active compounds read low; B-score at 10 µM; 310,000 tested, 0.85% active;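 active = fluorescence ratio B-score at or below minus 3 SD of library scores, with starting-brightness B-score within 2 SD, cut at about -4.2 in these data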;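 note: channel flux triggered by added potassium and thallium sulfate stimulus; B-score of peak minus minimum fluorescence over baseline after thallium stimulus; more negative B-score means stronger Kir2.1 block with less thallium influx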
* hit, by the source's call; i = inactive; x = no result shown.

SMILES	ANO1 activ	TMEM16A inh	SR-BI HDL uptake	SR-BI uptake up	DNA FID counter	Kir21 block
COc1ccc(CCNC(=O)C(C)n2nc(C)c3c(C)n(-c4ccc(C)cc4)nc3c2=O)c(OC)c1 (configuration not stated)	i	i	49	-49	-44	-1
CCN1CCCC1CNC(=O)C1CCN(Cc2nc(-c3cccc(Br)c3)oc2C)CC1 (configuration not stated)	i	i	-6	6	39*	-2.2
CC1C/C(=N\NC(N)=S)c2cc(Cl)ccc2S1 (configuration not stated)	i	i	80*	-80	-7	-1.2
CC(=O)Oc1c(/C=C(\C#N)C(N)=O)[nH]c2ccccc12	i	x	-20	20	-12	-5*
Nc1nonc1C(=O)N/N=C/c1cc(Br)ccc1O	i	i	138*	-138	3	-0.39
CC1CCCC(NC(=O)c2ccc3snnc3c2)C1C (configuration not stated)	i	i	1	-1	-11	-0.64
O=C(CCN1C(=O)NC2(CCCC2)C1=O)Nc1ccc(-c2nc3ccccc3s2)cc1	i	x	50	-50	x	x
COc1ccccc1CNC(=O)C(=O)NCC1OCCCN1S(=O)(=O)c1ccc(F)cc1C (configuration not stated)	i	i	28	x	-40	0.33
O=c1[nH]c(-[n+]2ccc3ccccc3c2)c(/C=N/N=C(\[O-])c2ccccc2)s1	-12*	i	-5	5	-18	1.1
CC(C)N(C(=O)COC(=O)c1ccc(Cl)c(S(N)(=O)=O)c1)C(C)C	i	i	10	-10	-3	-0.8
O=C(Oc1ccc(/C=N/Nc2ccccc2)cc1)c1ccccc1	i	i	18	-18	-3	-4.6*
Cc1ccccc1OC1CCN(C(=O)C2CCC(=O)N(C3CCCC3)C2)CC1 (configuration not stated)	i	i	8	-8	-58	-3.4
Oc1nc(Nc2ccc(F)cc2)sc1/C=C1\C=Nc2ccccc21	i	i	x	x	-1	0.09
CC(=O)c1cccc(Nc2nc(-c3sc(C)nc3C)cs2)c1	i	i	71*	-71	-21	0.26
CCCc1ccc(C(C)NC(=S)NC2CCCCC2)cc1 (configuration not stated)	i	100*	0	0	-38	-0.35
COc1ccc(CC(=O)N/N=C/c2cccnc2)cc1OC	i	i	-18	18	-9	-1.9
CCN(CC(=O)Nc1c(F)cccc1F)C(=O)CCCc1cccs1	-39*	x	2	-2	x	x
Cc1nn(C(=O)c2cccc([N+](=O)[O-])c2)c(C)c1Sc1ccccc1	i	i	-15	15	-3	-4.3*
CC(=O)c1cccc(NC(=O)CCCCCn2nnc3ccccc3c2=O)c1	i	i	x	x	-30	0.39
COc1cc(C(=O)NCCC(C)C)ccc1OCc1ccc(Cl)cc1Cl	i	i	82*	-82	-2	0.8
COc1ccc(NC(=O)c2ccccc2SC)c(OC)c1	-5.8*	i	61	-61	-9	0.79
Cc1cc2nc(NCCCO)n(CC(=O)c3cc(C(C)(C)C)c(O)c(C(C)(C)C)c3)c2cc1C	i	100*	-6	6	x	x
O=S(=O)(c1ccc(F)c(F)c1)N1CCCc2ccccc21	i	i	x	x	-8	-5.4*
CCn1c(CNC(=O)c2ccccc2F)nnc1SCC(=O)Nc1nncs1	i	i	-10	10	-7	0.16
CN1CCN(CC(=O)Nc2cc(N(C)C)nc3ccccc23)CC1	i	i	-28	28	73*	-1.4
SMILES	ANO1 activ	TMEM16A inh	SR-BI HDL uptake	SR-BI uptake up	DNA FID counter	Kir21 block
COc1ccc(OC)c(N(CC(=O)NC2CCCC2)S(=O)(=O)c2ccc(OC)c(OC)c2)c1	i	i	-5	5	-43	0.07
Cc1nc(N)sc1-c1csc(Nc2ccccn2)n1	i	x	32	-32	6	-2.1
CCC(C(=O)NC1CCCCC1)n1c2ccccc2c2nc(=O)cc(C)n21 (configuration not stated)	i	i	17	-17	-40	-1.1
Cc1ccc(/C=C/c2nc3ccccc3s2)s1	i	i	101*	-101	-4	-2.8
NCC(O)COCCC12CC3CC(CC(C3)C1)C2 (configuration not stated)	i	i	0	0	9	-2.6
CC1CCCCN1C(=O)c1cc(-c2ccc3c(c2)OCO3)on1 (configuration not stated)	i	i	-1	1	-26	1.7
FC(F)(F)c1cccc(-c2nnc(-c3ccccc3)c(N3CCOCC3)n2)c1	i	i	25	-25	-9	-0.04
Cc1ccc(NC(=O)c2ccc(OCC3CCCO3)cc2)cc1 (configuration not stated)	i	i	23	-23	-11	0.27
CCn1c(CNC(=O)Cc2ccc(OC)cc2)nnc1SCC(=O)c1ccccc1	-35*	x	-4	4	-5	x
c1ccc(CC2CCN(c3ncnc4sccc34)CC2)cc1	-40*	x	7	-7	-17	0.02
CC1(C)Cc2cccc(OCC(=O)OCC(=O)NCc3ccccc3)c2O1	i	i	-43	43	-39	-4.3*
O=C(COc1ccc(Cl)cc1Cl)N1CCNC1=O	i	x	-10	10	x	x
N#Cc1sc2nc(-c3cccs3)cc(-c3ccc(Cl)cc3)c2c1N	i	i	68	-68	-2	-0.78
CCCCCn1c(NCc2ccco2)nc2ccccc21	i	i	0	0	28	-4.5*
COc1ccc(CCC(=O)OCC(=O)c2c(N)n(CC(C)C)c(=O)n(C)c2=O)cc1	-5.4*	i	14	-14	-34	0
COC(=O)c1ccc(COC(=O)CCNS(=O)(=O)c2ccc(C)c(C)c2)cc1	i	x	8	-8	x	x
C=CCc1cc(Cl)ccc1OCCNCCCOC	i	i	-26	26	13	-0.59
